Data as given in ChEMBL document CHEMBL1143930, “S-Euglobals: biomimetic synthesis, antileishmanial, antimalarial, and antimicrobial activities” (Bioorg Med Chem, 2008).
≈ marks a conversion by molar mass, not a printed value. Calls of active or inactive are those of the source. The rule behind the calls is not given here.

Tests used:
SK-MEL = experiment: Cytotoxicity against human SKMEL cells by neutral red assay up to 25 ug/mL; assay type: functional, cell-based
Outline: (§1)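 Cells were seeded at 25,000 per well and incubated 24 h. Test samples were added at a range of concentrations, followed by a further 48 h incubation. Viable cells were quantified by Neutral Red uptake, and IC50 was read from dose curves of percent growth versus concentration.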

Vero = experiment: Cytotoxicity against african green monkey Vero cells by neutral red assay up to 25 ug/mL; assay type: cell-based; conditions: chlorocebus sabaeus; outline: as §1
Leishmania donovani = experiment: Antileishmanial activity against Leishmania donovani promastigotes after 48 hrs by Alamar blue assay; assay type: functional, organism-based
Outline: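 L. donovani promastigotes were grown in RPMI 1640 with 10% fetal calf serum at 26 C. A 3-day-old culture was diluted to 5 × 10^5 promastigotes/mL, and drug dilutions were made directly in the cell suspension. After 48 h at 26 C, growth was read by Alamar Blue fluorescence (ex 544/em 590 nm). IC50 and IC90 came from percent growth versus concentration curves.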

KB [1] = experiment: Cytotoxicity against human KB cells by neutral red assay up to 25 ug/mL; assay type: functional, cell-based; outline: as §1
Candida albicans = experiment: Antifungal activity against Candida albicans; assay type: functional, organism-based
Outline: (§2)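 Modified NCCLS broth microdilution. Samples in DMSO were serially diluted in 0.9% saline and tested in duplicate. Inocula were matched to the 0.5 McFarland standard by absorbance at 630 nm, then diluted in broth. Growth, solvent and media controls were included. Plates were read at 630 nm before and after incubation, and IC50 was taken from percent growth versus concentration.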

SK-OV-3 = experiment: Cytotoxicity against human SK-OV3 cells by neutral red assay up to 25 ug/mL; assay type: functional, cell-based; outline: as §1
Cryptococcus neoformans = experiment: Antifungal activity against Cryptococcus neoformans; assay type: functional, organism-based; outline: as §2
[2] = Cytotoxicity against pig LLC-PK11 cells by neutral red assay up to 25 ug/mL; assay type: cell-based, Sus scrofa; outline: as §1
Aspergillus fumigatus = experiment: Antifungal activity against Aspergillus fumigatus; assay type: functional, organism-based; outline: as §2
BT-549 [3] = experiment: Cytotoxicity against human BT549 cells by neutral red assay; assay type: functional, cell-based; outline: as §1
BT-549 [4] = experiment: Cytotoxicity against human BT549 cells by neutral red assay up to 25 ug/mL; assay type: functional, cell-based; outline: as §1
KB [5] = experiment: Cytotoxicity against human KB cells by neutral red assay; assay type: functional, cell-based; outline: as §1
Plasmodium falciparum [6] = experiment: Antimalarial activity against chloroquine-sensitive Plasmodium falciparum D6 by LDH release assay; assay type: functional, organism-based
Outline: (§3)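 Infected red cells (W2 or D6), 2% parasitemia, 2% hematocrit, in RPMI 1640 with 10% human serum and 60 µg/mL amikacin, exposed to serial sample dilutions. Incubated 72 h at 37 C under 90% N2/5% O2/5% CO2. Parasite LDH measured with Malstat reagent (30 min, room temperature), then NBT/PES 1 h in dark, stopped with 5% acetic acid, read at 650 nm. IC50 from dose-response curves.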

Plasmodium falciparum [7] = experiment: Antimalarial activity against chloroquine-resistant Plasmodium falciparum W2 by LDH release; assay type: functional, organism-based; outline: as §3
Staphylococcus aureus = experiment: Antibacterial activity against methicillin-resistant Staphylococcus aureus; assay type: functional, organism-based
Outline: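 Modified NCCLS broth microdilution. Samples in DMSO serially diluted in 0.9% saline, tested in duplicate. Inoculum set against 0.5 McFarland standard by absorbance at 630 nm, then diluted in broth. Growth, solvent and media controls included. Plates read at 630 nm before and after incubation. IC50 from percent growth vs concentration; MIC = lowest concentration with no detectable growth.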

Compound	Activity (SK-MEL)	Activity (Vero)	Activity (Leishmania donovani)	Activity (KB [1])	Activity (Candida albicans)	Activity (SK-OV-3)	Activity (Cryptococcus neoformans)	Activity [2]	Activity (Aspergillus fumigatus)	IC50 (BT-549 [3])	Activity (BT-549 [4])	IC50 (Leishmania donovani)	IC90 (Leishmania donovani)	IC50 (KB [5])	IC50 (Plasmodium falciparum [6])	IC50 (Plasmodium falciparum [7])	MIC (Staphylococcus aureus)
CC(C)CC(=O)c1c(O)c2c(c(C(=O)CC(C)C)c1O)O[C@@]1(CCO)[C@@H](C2)C[C@H]2C[C@@H]1C2(C)C	inactive	Not Active	inactive	inactive	inactive	inactive	inactive	Not Active	inactive	> 25 µg/mL							
CC(C)CC(=O)c1c(O)c2c(c(C(=O)CC(C)C)c1O)O[C@@]1(C)[C@@H](C2)C[C@H]2C[C@@H]1C2(C)C	inactive	Not Active	inactive	inactive	inactive	inactive	inactive	Not Active	inactive		inactive						
CC(C)CC(=O)c1c(O)c2c(c(C(=O)CC(C)C)c1O)O[C@]1(CC2)CC[C@@H]2C[C@H]1C2(C)C	inactive	Not Active	inactive	inactive	inactive	inactive	inactive	Not Active	inactive		inactive						
C[C@@H]1[C@H](O)[C@@H](C)/C=C/C=C/C=C/C=C/C=C/C=C/C=C/[C@H](O[C@@H]2O[C@H](C)[C@@H](O)[C@H](N)[C@@H]2O)C[C@@H]2O[C@](O)(C[C@@H](O)C[C@@H](O)[C@H](O)CC[C@@H](O)C[C@@H](O)CC(=O)O[C@H]1C)C[C@H](O)[C@H]2C(=O)O [AMPHOTERICIN B]												0.19 µg/mL (≈ 0.206 µM)	0.36 µg/mL (≈ 0.39 µM)				
CC(C)CC(=O)c1c(O)c2c(c(C(=O)CC(C)C)c1O)O[C@@]1(CC2)[C@H]2CC[C@H](C2)C1(C)C	inactive	Not Active	inactive	inactive	inactive	inactive	inactive	Not Active	inactive		inactive						
CC1(C)[C@H]2[C@@H]1CC[C@@H]1Cc3c(O)c(C=O)c(O)c(C=O)c3O[C@@]12C	inactive	Not Active			inactive	inactive	inactive	Not Active	inactive	> 25 µg/mL		20 µg/mL (≈ 60.5 µM)	40 µg/mL (≈ 121 µM)	20 µg/mL (≈ 60.5 µM)			
C[C@@H]1CC[C@H]2[C@@H](C)C(=O)O[C@@H]3O[C@@]4(C)CC[C@@H]1[C@]32OO4 [ARTEMISININ]															0.014 µg/mL (≈ 0.0496 µM)	0.0075 µg/mL (≈ 0.0266 µM)	
CC(C)CC(=O)c1c(O)c2c(c(C(=O)CC(C)C)c1O)O[C@@]1(C)[C@H](CC[C@H]3[C@@H]1C3(C)C)C2	inactive	Not Active	inactive	inactive	inactive	inactive	inactive	Not Active	inactive		inactive						
CC(C)CC(=O)c1c(O)c2c(c(C(=O)CC(C)C)c1O)O[C@]1(C)C[C@@H]3[C@H](C[C@@H]1C2)C3(C)C	inactive	Not Active	inactive	inactive	inactive	inactive	inactive	Not Active	inactive		inactive						
O=C(O)c1cn(C2CC2)c2cc(N3CCNCC3)c(F)cc2c1=O [CIPROFLOXACIN]																	0.25 µg/mL (≈ 0.754 µM)
